# Assay results of several laboratories.
# Compare with care: the assays were run in different laboratories.
SMILES,method,matrix,time,pH,temperature,setting,kinetic solubility
Cc1cc(Nc2ccc(C(F)(F)F)cc2)c2ccccc2n1,,PBS,,pH 6.5,,,83 µM
O=C1CCC(N2C(=O)c3cccc(NCCCCNC(=O)c4cccc(C#Cc5cc(NC(=O)Nc6ccnc(Cl)c6)ccn5)c4)c3C2=O)C(=O)N1 (stereo not drawn),,PBS,24 h,pH 7.4,,,< 1.56 µM
CNC(=O)[C@H](Cc1c[nH]cn1)NC(=O)CN(CC(=O)O)Cc1ccccc1,,PBS,24 h,pH 7.4,,,151 µM
CCOC(=O)NS(=O)(=O)c1sc(CC(C)C)cc1-c1ccc2c(c1)CN(C(C)=O)C2,,aqueous buffer,,pH 7.4,37 °C,,35 µM
Fc1ccc(Nc2c(-c3ccccn3)nc3ccc(C4CC4)cn23)cc1,,aqueous buffer,24 h,,,,3 µM
C=CC(=O)Nc1cc(Nc2nccc(Nc3cc(Cl)c(F)cc3C(C)(C)O)n2)c(OC)cc1N1CC[C@@H](N(C)C)C1,,aqueous buffer,,pH 7.4,,,616 µM
CN[C@@H]1CCN(c2ccc(Nc3cc(NC4CC4)n4ncc(C#N)c4n3)cc2NC(C)=O)C1,shake flask,PBS,24 h,pH 7.4,22 °C,,64 µg/mL
COC(=O)[C@H](Cc1c[nH]cn1)NC(=O)CN(CCCc1ccccc1)CC(=O)O,,PBS,24 h,pH 7.4,,,199 µM
CC(=O)Nc1cc(Nc2cc(NC3CC3)n3ncc(C#N)c3n2)ccc1N1CCC[C@H](O)C1,shake flask,PBS,24 h,pH 7.4,22 °C,,37 µg/mL
CC[C@H](NC(=O)[C@H](CS(=O)(=O)CC1CC1)N[C@@H](c1ccc(F)cc1)C(F)(F)F)C(=O)C(=O)NC1CC1,,PBS,,pH 7.4,,,223 µM
CCCCOC(=O)NS(=O)(=O)c1sc(CC(C)C)cc1-c1ccc2c(c1)CN(C(C)=O)C2,,aqueous buffer,,pH 7.4,37 °C,,30 µM
CCc1cnc2c(c1)[C@@H](N1CCOc3c(cc(Cn4ccnc4)cc3-c3cn(C)nc3C(F)(F)F)C1=O)CCC2,,PBS,1 h,pH 7.4,,,74 µM
Cc1noc([C@H](Cc2c[nH]cn2)NC(=O)CN(CCCc2ccccc2)CC(=O)O)n1,,PBS,24 h,pH 7.4,,,198 µM
CN[C@H]1CCCN(c2ccc(Nc3cc(NC4CC4)n4ncc(C#N)c4n3)cc2NC(C)=O)C1,shake flask,PBS,24 h,pH 7.4,22 °C,,54 µg/mL
Cc1cc(Nc2ccc(S(F)(F)(F)(F)F)cc2)n2ccnc2n1,,simulated gastric fluid,,pH 2,,acidic,> 285 µM
CC(=O)Nc1cc(Nc2cc(NC3CC3)n3ncc(C#N)c3n2)ccc1N1CCNCC1,shake flask,PBS,24 h,pH 7.4,22 °C,,52 µg/mL
CNC(=O)[C@H](Cc1c[nH]cn1)NC(=O)CN(CCCc1ccccc1)CC(=O)OC,,PBS,24 h,pH 7.4,,,179 µM
CC(=O)Nc1cc(Nc2cc(NC3CC3)n3ncc(C#N)c3n2)ccc1N(C)C1COC1,shake flask,PBS,24 h,pH 7.4,22 °C,,0.9 µg/mL
O=C(O)CN(CCCc1ccccc1)CC(=O)N[C@@H](Cc1c[nH]cn1)C(=O)NCc1ccccc1,,PBS,24 h,pH 7.4,,,179 µM
CC(=O)Nc1cc(Nc2cc(NC3CC3)n3ncc(C#N)c3n2)ccc1N(C)CC1COC1,shake flask,PBS,24 h,pH 7.4,22 °C,,0.2 µg/mL
CCOC(=O)NS(=O)(=O)c1sc(CC(C)C)cc1-c1ccc2c(c1)CN(C(=O)OCC)C2,,aqueous buffer,,pH 7.4,37 °C,,58 µM
